Reference: ChEMBL document CHEMBL3525903 (Drug Metab Dispos, 2013)

Assays:
[1] = target: T1, OCTN1 (SLC22A4) (Homo sapiens, UniProt Q9H015); assay: Inhibition of OCTN1 (unknown origin) expressed in HEK293 cells assessed as reduction of [3H]ergothioneine substrate uptake at 100 uM by liquid scintillation counting; type: cell-based; details: HEK293 cells expressing OCTN1, probe [3H]ergothioneine
T1 sequence (Q9H015 whole entry): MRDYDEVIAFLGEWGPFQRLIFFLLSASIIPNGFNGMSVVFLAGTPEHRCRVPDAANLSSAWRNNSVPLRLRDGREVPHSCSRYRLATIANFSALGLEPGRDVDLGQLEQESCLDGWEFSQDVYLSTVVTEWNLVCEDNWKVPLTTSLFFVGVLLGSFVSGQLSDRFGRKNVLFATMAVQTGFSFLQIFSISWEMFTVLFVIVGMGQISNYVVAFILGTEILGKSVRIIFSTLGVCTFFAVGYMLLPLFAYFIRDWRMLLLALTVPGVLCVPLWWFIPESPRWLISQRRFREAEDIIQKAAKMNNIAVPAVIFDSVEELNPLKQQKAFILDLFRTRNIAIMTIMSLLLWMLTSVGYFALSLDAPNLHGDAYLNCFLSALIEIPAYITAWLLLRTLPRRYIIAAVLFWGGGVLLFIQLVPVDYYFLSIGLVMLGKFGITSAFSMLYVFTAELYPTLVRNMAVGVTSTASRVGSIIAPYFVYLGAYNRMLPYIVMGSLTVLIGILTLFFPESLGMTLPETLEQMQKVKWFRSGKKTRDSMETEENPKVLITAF
Outline: (§1)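 HEK293 cells transiently transfected with OAT, OATP or OCT plasmid (FuGENE6; 24 h, then 24 h more with sodium butyrate), or stable OCTN1/OCTN2 lines; vector-transfected cells as control. Washed, preincubated 15–60 min at 37 °C in modified Krebs-Henseleit/25 mM HEPES buffer. Uptake of radiolabelled substrate, 100 µM inhibitor. Cells lysed in NaOH and counted by scintillation; counts normalised to medium radioactivity and Lowry protein; vector uptake subtracted.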

[2] = target: T2, OCTN2 (Homo sapiens, UniProt O76082); assay: Inhibition of OCTN2 (unknown origin) expressed in HEK293 cells assessed as reduction of [3H]carnitine substrate uptake at 100 uM by liquid scintillation counting; type: cell-based; details: HEK293 cells expressing OCTN2, probe [3H]carnitine; outline: as §1
T2 sequence (O76082 whole entry): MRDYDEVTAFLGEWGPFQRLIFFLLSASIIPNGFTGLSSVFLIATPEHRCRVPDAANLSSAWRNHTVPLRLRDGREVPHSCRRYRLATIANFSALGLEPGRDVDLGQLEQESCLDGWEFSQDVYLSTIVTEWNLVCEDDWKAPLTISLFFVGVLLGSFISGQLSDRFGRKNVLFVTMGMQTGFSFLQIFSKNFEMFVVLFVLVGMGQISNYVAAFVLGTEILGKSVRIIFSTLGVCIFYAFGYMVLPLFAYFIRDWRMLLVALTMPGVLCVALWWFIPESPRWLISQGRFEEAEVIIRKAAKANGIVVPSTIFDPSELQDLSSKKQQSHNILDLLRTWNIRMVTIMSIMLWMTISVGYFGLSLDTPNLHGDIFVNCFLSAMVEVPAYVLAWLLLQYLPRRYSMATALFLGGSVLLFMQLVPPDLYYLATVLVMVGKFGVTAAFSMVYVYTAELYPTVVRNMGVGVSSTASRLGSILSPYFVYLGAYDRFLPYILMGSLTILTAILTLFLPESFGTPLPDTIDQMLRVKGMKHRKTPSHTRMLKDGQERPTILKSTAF

[3] = system: P-glycoprotein; assay: Permeability assessed as human P-glycoprotein-mediated transport across apical to basolateral side expressed in pig LLC-PK1 cells at 500 uM by liquid scintillation counting; type: ADME, cell-based
[4] = system: P-glycoprotein; assay: Permeability assessed as human P-glycoprotein-mediated transport across apical to basolateral side expressed in pig LLC-PK1 cells by Transwell experiment/liquid scintillation counting; type: ADME, cell-based
[5] = system: P-glycoprotein; assay: Permeability assessed as human P-glycoprotein-mediated of transport of basolateral to apical side expressed in pig LLC-PK1 cells by Transwell experiment/liquid scintillation counting; type: ADME, cell-based
[6] = system: P-glycoprotein; assay: Permeability assessed as human P-glycoprotein-mediated active membrane transport by measuring apical to basolateral side expressed in pig LLC-PK1 cells by Transwell experiment/liquid scintillation counting; type: ADME, cell-based; details: read-out: permeability
[7] = Inhibition of human P-glycoprotein expressed in pig LLC-PK1 cells assessed as reduction of [3H]digoxin substrate transport by liquid scintillation counting; type: ADME, cell-based
Outline: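 P-gp-expressing and parental LLC-PK1 monolayers were grown on transwell inserts for 6–7 days to confluence and switched to serum-free M199 1 h before assay. [3H]digoxin was given apical-to-basal or basal-to-apical, with inhibitor in both chambers, at 37 °C, solvent ≤0.5%. Receiver samples were scintillation-counted and Papp taken from the linear phase. Results are % of control BtoA transport, mean ± S.D., n≥3.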

[8] = target: T3, Solute carrier organic anion transporter family member 1B1 (Homo sapiens, UniProt Q9Y6L6); assay: Inhibition of OATP1B1 (unknown origin) expressed in HEK293 cells assessed as reduction of [3H]E217betaG substrate uptake at 100 uM by liquid scintillation counting; type: ADME, cell-based; details: hek293, 100 µM; outline: as §1
T3 sequence (Q9Y6L6 whole entry): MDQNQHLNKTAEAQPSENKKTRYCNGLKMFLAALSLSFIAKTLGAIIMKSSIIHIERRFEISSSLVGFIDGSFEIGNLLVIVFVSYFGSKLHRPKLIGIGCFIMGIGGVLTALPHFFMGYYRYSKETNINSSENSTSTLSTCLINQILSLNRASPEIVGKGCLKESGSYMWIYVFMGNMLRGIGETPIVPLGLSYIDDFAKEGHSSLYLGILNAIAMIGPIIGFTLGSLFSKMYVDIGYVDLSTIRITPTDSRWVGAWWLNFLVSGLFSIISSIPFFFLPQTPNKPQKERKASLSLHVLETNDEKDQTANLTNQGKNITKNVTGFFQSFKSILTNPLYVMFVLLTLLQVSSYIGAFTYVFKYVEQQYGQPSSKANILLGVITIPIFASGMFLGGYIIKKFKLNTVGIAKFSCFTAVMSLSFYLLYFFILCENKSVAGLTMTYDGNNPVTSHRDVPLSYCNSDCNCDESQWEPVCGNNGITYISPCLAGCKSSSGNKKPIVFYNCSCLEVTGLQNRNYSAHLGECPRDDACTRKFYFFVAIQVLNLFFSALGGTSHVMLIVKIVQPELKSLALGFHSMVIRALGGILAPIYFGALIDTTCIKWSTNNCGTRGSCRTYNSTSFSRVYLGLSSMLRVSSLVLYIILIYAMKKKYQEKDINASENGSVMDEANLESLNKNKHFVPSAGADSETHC

CC#CCn1c(N2CCC[C@@H](N)C2)nc2c1c(=O)n(Cc1nc(C)c3ccccc3n1)c(=O)n2C [LINAGLIPTIN]
inhibition at 100 µM [1]: 19.4%
inhibition at 100 µM [2]: 15.5%
Papp A→B at 500 µM [3]: 26.7 ×10⁻⁶ cm/s
Km [4]: 220 µM
Km [5]: 154 µM
Papp A→B [6]: 25.1 ×10⁻⁶ cm/s
inhibition (INH) [7]: Dose-dependent effect
inhibition (INH) [8]: 35.5%
